Calls of active or inactive are those of the source. The calls are words filed in the database; no cut-off is given here.
How the values were obtained:
[1] = test system: D1; test: Osteogenic effect on mouse D1 cells assessed as extracellular matrix calcification at 10 uM after 7 days by using alizarin red S dye; format: functional, cell-based
Outline: (§1)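 Cells were induced in osteo-induction medium (low-glucose DMEM, 10% FBS, 0.1 µM dexamethasone, 10 mM β-glycerophosphate, 100 µM L-ascorbic 2-phosphate) for 7–14 days. Compounds were added at a final 10 µM from 10 mM DMSO stocks (0.1% DMSO), with DMSO-matched controls.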

[2] = test system: RAW264.7; test: Cytotoxicity against mouse RAW264.7 cells at 10 uM after 3 days by MTT assay; format: cell-based; details: raw264.7, 72 h
Outline: (§2)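 Compounds came from 10 mM DMSO stocks, diluted fresh in medium to a final 10 µM (0.1% DMSO), with vehicle-matched DMSO controls. After treatment, MTT ([…] in PBS) was added for 4 h. Formazan was then dissolved in DMSO for 0.5 h and read at 570 nm, expressed as % of control.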

[3] = test system: MC3T3-E1; test: Osteogenic effect on mouse MC3T3-E1 cells assessed as extracellular matrix calcification at 10 uM after 12 days by using alizarin red S dye; format: functional, cell-based; outline: as §1
[4] = test system: MADS; test: Osteogenic effect on human MADS cells assessed as extracellular matrix calcification at 10 uM after 13 days by using alizarin red S dye; format: functional, cell-based; outline: as §1
[5] = test system: RAW264.7; test: Antiosteoporotic activity in mouse RAW264.7 cells assessed as inhibition of RANKL-stimulated osteoclastogenesis by TRAP assay; format: functional, cell-based; details: for EC50: read-out: ED50 (the source's name)
Outline: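 RAW 264.7 cells were seeded at 10^3 cells per well with 100 ng/mL RANKL and cultured 5 days at 37 °C in 5% CO2, with fresh RANKL-containing medium added on day 3. TRAP activity was read as conversion of 4 mmol/L α-naphthyl phosphate to α-naphthol in the presence of 2 mol/L L-tartrate, by absorbance at 405 nm.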

[6] = test system: adipose-derived stem cells (Homo sapiens); test: Cytotoxicity against human adipose-derived stem cells assessed as decrease in cell viability; details: hADSC
[7] = Cytotoxicity against mouse D1 cells at 10 uM after 3 days by MTT assay; format: cell-based; details: d1, 72 h; outline: as §2
[8] = Selectivity ratio for osteogenic effect of 3-(3,4-dimethoxyphenyl)-7-(oxiran-2-ylmethoxy)-4H-chromen-4-one on MC3T3-E1 cells to osteogenic effect of ipriflavone on MC3T3-E1 cells; format: functional, Mus musculus
[9] = Selectivity ratio for osteogenic effect of 3-(4-(3-(cyclohexylamino)-2-hydroxypropoxy)phenyl)-7-methoxy-4H-chromen-4-one on MC3T3-E1 cells to osteogenic effect of ipriflavone on MC3T3-E1 cells; format: functional, Mus musculus
[10] = Cytotoxicity against human ADSC at 10 uM after 3 days by MTT assay; details: 72 h; outline: as §2

## COc1ccc(-c2coc3cc(OCC4CO4)ccc3c2=O)cc1OC (stereo not given)
[1]
  Activity: Active
[2]
  Activity: Non-toxic
[3]
  Activity: Active
[4]
  Activity: Active
[5]
  IC50: 0.56 µM
  EC50: 0.56 µM
[6]
  Activity: 60%
[7]
  Activity: Non-toxic
[8]
  Selectivity ratio: 10

## COc1ccc(-c2coc3cc(OCC(O)CNC4CCCCC4)ccc3c2=O)cc1OC (stereo not given)
[5]
  IC50: 4.17 µM

## COc1ccc2c(=O)c(-c3ccc(OCC(O)CNC4CCCCC4)cc3)coc2c1 (stereo not given)
[1]
  Activity: Active
[2]
  Activity: Non-toxic
[9]
  Selectivity ratio: 10
[3]
  Activity: Active
[4]
  Activity: Active
[10]
  Activity: Non-toxic
[5]
  EC50: 2.28 µM
[7]
  Activity: Non-toxic

## CC(C)Oc1ccc2c(=O)c(-c3ccccc3)coc2c1 [IPRIFLAVONE]
[4]
  Activity: Active
[10]
  Activity: Non-toxic

## O=c1cc(-c2ccccc2)oc2cc(O)c(O)c(O)c12 [BAICALEIN]
[5]
  IC50: 13 µM

## COc1ccc2c(=O)c(-c3ccc(OCC(O)CNC4CC4)cc3)coc2c1 (stereo not given)
[5]
  IC50: 4.85 µM

## O=C(c1ccc(OCCN2CCCCC2)cc1)c1c(-c2ccc(O)cc2)sc2cc(O)ccc12 [RALOXIFENE]
[4]
  Activity: Active
[10]
  Activity: Non-toxic

## COc1ccc2c(=O)c(-c3ccc(OCC4CO4)cc3)coc2c1 (stereo not given)
[5]
  IC50: 6.39 µM
